Laboratory results published in ChEMBL document CHEMBL1781977, “Design and synthesis of 3,5-diarylisoxazole derivatives as novel class of anti-hyperglycemic and lipid lowering agents” (Bioorg Med Chem, 2009).
Activity calls are given as the source filed them. The rule behind the calls is not given here.

Key:
[1] = test system: Rattus norvegicus; assay: Antihyperglycemic activity against sucrose challenged streptozotocin-induced diabetic Sprague-Dawley albino rat assessed as reduction in blood glucose level at 100 mg/kg, po administered 30 mins before sucrose challenge measured after 5 hrs; format: functional
Method in brief: (§1)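 Male Sprague Dawley rats, 160 ± 20 g, fasted overnight, given streptozotocin 60 mg/kg ip in 100 mM citrate pH 4.5. Rats with glucose 144–270 mg/dl at 48 h count as diabetic, 5–6 per group. Dosed 100 mg/kg orally in 1.0% gum acacia. Sucrose 2.5 g/kg given 30 min later. Glucose read at 30–300 min and 24 h. Non-responders excluded.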

[2] = biological target: T1, Tyrosine-protein phosphatase non-receptor type 1 (Homo sapiens) (UniProt P18031); assay: Inhibition of protein tyrosine phosphatase-1B at 10 uM incubated for 10 mins using pNPP substrate by modified Goldstein method; design: Activity: scale not given: the % may be the effect or the level left
T1 sequence (whole entry): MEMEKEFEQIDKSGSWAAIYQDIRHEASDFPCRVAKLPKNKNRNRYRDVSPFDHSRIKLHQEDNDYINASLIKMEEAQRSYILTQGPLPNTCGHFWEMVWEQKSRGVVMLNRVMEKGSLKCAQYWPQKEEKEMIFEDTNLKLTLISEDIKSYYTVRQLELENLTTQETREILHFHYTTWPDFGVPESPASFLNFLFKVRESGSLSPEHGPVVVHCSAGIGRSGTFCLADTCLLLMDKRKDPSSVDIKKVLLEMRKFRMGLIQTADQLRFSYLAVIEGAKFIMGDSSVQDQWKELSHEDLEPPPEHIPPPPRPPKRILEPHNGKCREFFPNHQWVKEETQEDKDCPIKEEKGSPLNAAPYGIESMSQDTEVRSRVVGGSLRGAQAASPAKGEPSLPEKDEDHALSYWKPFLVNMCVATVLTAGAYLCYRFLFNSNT
Method in brief: (§2)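 PTP-1B: compound preincubated 10 min with enzyme, with or without 0.01% Triton X-100. Then 10 mM pNPP in 50 mM HEPES pH 7.0 with 1 mM DTT and 2 mM EDTA, 30 min at 37 °C. Stopped with 0.1 N NaOH; absorbance read at 410 nm. p-Nitrophenolate calculated using ε 1.78 × 10⁴ M⁻¹cm⁻¹. Sodium orthovanadate used as reference.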

[3] = biological target: T2, Tyrosine-protein phosphatase non-receptor type 1 (Homo sapiens, UniProt P18031); assay: Inhibition of protein tyrosine phosphatase-1B at 10 uM incubated for 10 mins using pNPP substrate in absence of Triton X-100 by modified Goldstein method; method in brief: as §2
T2 sequence (P18031 whole entry): T1 sequence (whole entry)

[4] = test system: Rattus norvegicus; assay: Antihyperglycemic activity against sucrose challenged streptozotocin-induced diabetic Sprague-Dawley albino rat assessed as reduction in blood glucose level at 100 mg/kg, po administered 30 mins before sucrose challenge measured after 24 hrs; format: functional; method in brief: as §1
[5] = biological target: T2, Tyrosine-protein phosphatase non-receptor type 1; assay: Inhibition of protein tyrosine phosphatase-1B at 10 uM incubated for 10 mins using pNPP substrate in presence of 0.01% Triton X-100 by modified Goldstein method; method in brief: as §2
[6] = test system: Rattus norvegicus; assay: Antihyperglycemic activity in Charles Foster/Wistar albino rat assessed as reduction in blood glucose level at 100 mg/kg, po administered 30 mins before sucrose challenge; format: functional
Method in brief: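 Male Charles Foster/Wistar rats, 160 ± 20 g, fasted 16 h; animals with glucose 60–80 mg/dl used, 5–6 per group. Given 100 mg/kg orally as suspension in 1.0% gum acacia (controls vehicle alone). Sucrose 10.0 g/kg orally 30 min later. Glucometer readings at 30, 60, 90, 120 min. Percent activity derived from AUC of treated versus control groups.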

[7] = test system: Mus musculus; assay: Antihyperglycemic activity in C57BL/Ks db/db mouse assessed as reduction in blood glucose level at 100 mg/kg, po measured 10 days post dose by postprandial glucose tolerance test; format: functional; conditions: 240 h, in the assay text read “oral glucose tolerance test” for “postprandial glucose tolerance test”
Method in brief: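 db/db mice (C57BL/KsBom, 12–18 weeks, 40–50 g) given 100 mg/kg orally, vehicle 1.0% gum acacia. Day 10 OGTT after overnight fast: glucose at −30 min and drug given, then glucose at 0 min. Glucose 3 g/kg given, with readings at 30, 60, 90 and 120 min.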

[8] = test system: Mus musculus; assay: Antidyslipidemic activity in C57BL/Ks db/db mouse assessed as plasma HDL-cholesterol level at 100 mg/kg, po; format: functional
Method in brief: (§3)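 db/db mice (C57BL/KsBom, 12–18 weeks, 5 male and 5 female) dosed orally at 100 mg/kg in 1.0% gum acacia. Blood collected on day 8 for serum lipids. Mean ± SD, n = 5, against vehicle-treated db/db controls; Dunnett's test.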

[9] = organism: Mus musculus; assay: Antihyperglycemic activity in C57BL/Ks db/db mouse assessed as reduction in blood glucose level measured after 3 days relative to control; format: functional
[10] = test system: Mus musculus; assay: Antidyslipidemic activity in C57BL/Ks db/db mouse assessed as reduction in plasma triglyceride level at 100 mg/kg, po; format: functional; method in brief: as §3
[11] = test system: Mus musculus; assay: Antidyslipidemic activity in C57BL/Ks db/db mouse assessed as reduction in plasma cholesterol level at 100 mg/kg, po; format: functional; method in brief: as §3
[12] = biological target: Dipeptidyl peptidase 4 (Homo sapiens) (UniProt P27487); assay: Inhibition of DPP4 assessed as rate of substrate cleavage using Gly-Pro-AMC substrate by spectrofluorometry
Chain of Dipeptidyl peptidase 4 (Homo sapiens) (P27487 whole entry, looked up): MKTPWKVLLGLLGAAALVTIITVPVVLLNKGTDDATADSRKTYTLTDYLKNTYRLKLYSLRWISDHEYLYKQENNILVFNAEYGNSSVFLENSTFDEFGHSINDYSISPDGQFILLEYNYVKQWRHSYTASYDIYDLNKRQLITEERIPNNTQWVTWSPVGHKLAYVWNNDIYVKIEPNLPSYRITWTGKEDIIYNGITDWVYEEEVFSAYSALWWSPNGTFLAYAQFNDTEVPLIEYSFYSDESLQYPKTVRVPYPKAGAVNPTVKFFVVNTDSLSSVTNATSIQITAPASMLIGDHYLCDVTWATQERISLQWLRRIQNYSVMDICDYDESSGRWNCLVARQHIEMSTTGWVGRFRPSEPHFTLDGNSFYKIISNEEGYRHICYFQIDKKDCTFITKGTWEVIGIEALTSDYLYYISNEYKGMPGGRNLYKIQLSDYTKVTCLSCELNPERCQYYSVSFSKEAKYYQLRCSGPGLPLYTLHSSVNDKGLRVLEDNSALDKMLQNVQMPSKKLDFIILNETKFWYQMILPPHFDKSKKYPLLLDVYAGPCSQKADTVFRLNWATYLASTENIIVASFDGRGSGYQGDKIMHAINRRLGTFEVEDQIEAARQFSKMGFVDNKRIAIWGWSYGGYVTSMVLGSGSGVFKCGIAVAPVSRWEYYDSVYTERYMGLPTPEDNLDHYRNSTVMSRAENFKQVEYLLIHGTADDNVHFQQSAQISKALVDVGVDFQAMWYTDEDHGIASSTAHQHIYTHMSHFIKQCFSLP
Method in brief: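 DPP-IV activity read by fluorescence at 37 °C, excitation 355 nm and emission 460 nm. Initial rate calculated over the first 15 min as increase in fluorescence intensity.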

[13] = test system: Rattus norvegicus; assay: Antihyperglycemic activity against sucrose challenged streptozotocin-induced diabetic Sprague-Dawley albino rat assessed as reduction in blood glucose level at 15 mg/kg, po administered 30 mins before sucrose challenge; format: functional
Method in brief: (§4)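 Streptozotocin-diabetic Sprague Dawley rats: streptozotocin 60 mg/kg ip in citrate pH 4.5; rats at 144–270 mg/dl after 48 h used. Oral doses of 7.5–100 mg/kg in 1.0% gum acacia, then sucrose 2.5 g/kg. Glucose measured at 30, 60, 90, 120, 180, 240, 300 and 1440 min. ED50 taken from dose response. Mean ± SD, n = 5; Dunnett's test.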

[14] = test system: Rattus norvegicus; assay: Antihyperglycemic activity against sucrose challenged streptozotocin-induced diabetic Sprague-Dawley albino rat assessed as reduction in blood glucose level at 50 mg/kg, po administered 30 mins before sucrose challenge; format: functional; method in brief: as §4
[15] = test system: Mus musculus; assay: Antihyperglycemic activity in C57BL/Ks db/db mouse assessed as reduction in blood glucose level at 100 mg/kg, po measured 6 days post dose by postprandial glucose tolerance test; format: functional; conditions: 144 h
Method in brief: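 C57BL/KsBom-db mice, 12–18 weeks, 40–50 g, 5 male and 5 female, at 23 °C with 12/12 h light cycle. Treated orally at 100 mg/kg, vehicle 1.0% gum acacia. Day 6 postprandial test: glucose at −0.5 h and 0 h, then at 1, 2, 3, 4 and 6 h after dosing.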

[16] = test system: Rattus norvegicus; assay: Antihyperglycemic activity against sucrose challenged streptozotocin-induced diabetic Sprague-Dawley albino rat assessed as reduction in blood glucose level at 25 mg/kg, po administered 30 mins before sucrose challenge; format: functional; method in brief: as §4
[17] = test system: Rattus norvegicus; assay: Antihyperglycemic activity against sucrose challenged streptozotocin-induced diabetic Sprague-Dawley albino rat assessed as reduction in blood glucose level administered orally 30 mins before sucrose challenge; format: functional; conditions: po; method in brief: as §4
[18] = test system: Rattus norvegicus; assay: Antihyperglycemic activity against sucrose challenged streptozotocin-induced diabetic Sprague-Dawley albino rat assessed as reduction in blood glucose level at 7.5 mg/kg, po administered 30 mins before sucrose challenge; format: functional; method in brief: as §4
[19] = test system: Rattus norvegicus; assay: Antihyperglycemic activity against sucrose challenged streptozotocin-induced diabetic Sprague-Dawley albino rat assessed as reduction in blood glucose level at 100 mg/kg, po administered 30 mins before sucrose challenge; format: functional; method in brief: as §1

Compound | Activity [2] [%] | IC50 [3] [µM] | IC50 [5] [µM] | inhibition [2] [%] | inhibition in vivo at 100 mg/kg [1] [%] | inhibition in vivo at 100 mg/kg [4] [%] | inhibition in vivo at 100 mg/kg [6] [%] | other results
COc1ccc(-c2cc(-c3ccccc3)no2)c(OCC(O)CN2CCCC2)c1 (stereo not given) | 86.2 | 3.4 | 4.2 |  | 18.5 | 17.6 | 26.8 | inhibition in vivo at 100 mg/kg [7]: 15.5%; Activity [8]: 1.8%; inhibition (INH) [9]: 15.7%; inhibition in vivo at 100 mg/kg [10]: -8.5%; inhibition in vivo at 100 mg/kg [11]: -9.8%; inhibition [12]: inactive; inhibition in vivo at 15 mg/kg [13]: 11.6%; inhibition in vivo at 50 mg/kg [14]: 17.9%; inhibition in vivo at 100 mg/kg [15]: 15.9%; inhibition in vivo at 25 mg/kg [16]: 13.8%; ED50 [17]: 80.2 mg/kg; inhibition in vivo at 7.5 mg/kg [18]: 8.4%; inhibition in vivo at 100 mg/kg [19]: 18.5%
COc1ccc(Cl)cc1C(=O)NCCc1ccc(S(=O)(=O)NC(=O)NC2CCCCC2)cc1 [GLYBURIDE] |  |  |  |  | 32.8 |  | 33.9 | inhibition (INH) [9]: 13.6%
COc1ccc(-c2cc(-c3ccccc3)no2)c(OCCCN2CCCCC2)c1 |  | 4.4 | 4.42 | 89.5 | 14.7 | 15 | 20.8 | inhibition [12]: inactive
COc1ccc(-c2cc(-c3ccccc3)no2)c(OCCCC(=O)O)c1 | 24.4 | 22.3 | 22.4 |  | 14.9 | 14.2 | 14.2 | 
COc1ccc(-c2cc(-c3ccccc3)no2)c(OCCCN2CCCC2)c1 |  | 3.5 | 3.46 | 82.7 | 13.4 | 11.2 | 21.2 | inhibition [12]: inactive
CCOC(=O)CCCOc1cc(OC)ccc1-c1cc(-c2ccccc2)no1 |  | 26.7 | 26.7 | 20.1 |  |  | 4.6 | 

More lines, main results first:

Activity [2] [%] | IC50 [3] [µM] | IC50 [5] [µM] | inhibition [2] [%] | Compound | inhibition in vivo at 100 mg/kg [1] [%] | inhibition in vivo at 100 mg/kg [4] [%] | inhibition in vivo at 100 mg/kg [6] [%] | other results
82.8 | 4.3 | 6.89 |  | CCN(CC)CC(O)COc1cc(OC)ccc1-c1cc(-c2ccccc2)no1 (stereo not given) | 11.6 | 11.4 | 13.8 | 
 | 2.5 | 2.61 | 82.9 | COc1ccc(-c2cc(-c3ccccc3)no2)c(OCCN2CCOCC2)c1 |  |  | 2.8 | 
11.8 | 31.1 | 31.3 |  | COc1ccc(-c2cc(-c3ccccc3)no2)c(OCC2CO2)c1 (stereo not given) |  |  | 10.7 | 
85.9 | 6.8 | 3.31 |  | COc1ccc(-c2cc(-c3ccccc3)no2)c(OCC(O)CN2CCCCC2)c1 (stereo not given) | 15.8 | 16.8 | 17 | 
 | 56.8 | 56.9 | 9 | COc1ccc(-c2cc(-c3ccccc3)no2)c(OCCCCl)c1 |  |  | 9.24 | 
